Data published in article PMC9303875 (Clinical Pharmacology in Drug Development, 2022).
Where two headings read alike, the source gives them in different places. Marks after values point to notes of the source that are not given here.

How the values were obtained:
[1] = type: in vivo, human; conditions: for time to steady-state PK based on Ctrough: continuous once-daily dosing combined with chemotherapy
Procedure, shortened: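 Samples were taken predose and 0.5–8 h (24 h per footnote) post-dose with once-daily dosing. AUC0-24, Cmax, tmax and Ctrough were derived using actual times, and predose BLQ values were set to 0. Accumulation ratio was C1D14/C1D1 or C1D21/C1D8 of induction. Steady state was judged from Ctrough across cycles, and consolidation data pooled both regimens (ME or ARA-C).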

bone marrow 2-HG = test: Bone marrow 2-HG pharmacodynamics in patients with newly diagnosed mIDH1/2 AML; type: in vivo, human; conditions: after multiple doses; combined with chemotherapy
Procedure, shortened: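 Bone marrow aspirates from patients on oral ivosidenib or enasidenib once daily plus chemotherapy. 2-HG was quantified by LC-MS/MS using a qualified surrogate analyte method, with ¹³C₅ 2-HG as the surrogate for calibrators and QCs. LLOQ was 10 ng/mL, and BLQ values were set to LLOQ. Percentage reduction from baseline was computed using actual times relative to dosing.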

plasma 2-HG = test: Plasma 2-HG pharmacodynamics in patients with newly diagnosed mIDH1/2 AML; type: in vivo, human; conditions: for reduction of mean trough plasma 2-HG concentrations (up to): after multiple doses, combined with chemotherapy; for mean reduction in plasma 2-HG concentration: enasidenib started C1D1, by induction C1D14
Procedure, shortened: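 Plasma was sampled within 30 min predose and at 0.5, 2, 4, 6, 8 (and 24, per footnote) h on induction C1D1/C1D14 and consolidation C1D1; the delayed-start cohort was sampled on C1D8/C1D21. 2-HG was measured by surrogate-analyte (¹³C₅ 2-HG) LC-MS/MS, LLOQ 30 ng/mL, with BLQ set to LLOQ. AUEC0-8, AUEC0-24, BAUEC0-24 and Rtrough used actual times. C1D14 reductions were grouped by best overall response: CR; IR (CRi, CRp, MLFS, PR); NR (SD, PD).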

[2] = test system: advanced mIDH2 hematologic malignancies; conditions: cited from earlier work
IDH2-R172 = conditions: preclinical and in vitro data; cited from earlier work
[3] = cited from earlier work
2-HG [4] = conditions: cited from earlier work; for plasma 2-HG reduction from baseline, maximum / plasma 2-HG reduction from baseline, median: enasidenib 100 mg once daily
CYP3A4 = conditions: healthy participants; cited from earlier work
2-HG [5] = conditions: ivosidenib 500 mg once daily single agent, cited from earlier work
mIDH1 R/R AML = conditions: patients with mIDH1 R/R AML; ivosidenib 500 mg once daily; cited from earlier work
[6] = cited from earlier work; remark: listed apart in the source
[7] = enasidenib 100 mg QD + chemotherapy, Consolidation C1D1
[8] = enasidenib 100 mg QD starting day 1 + chemotherapy, Induction C1D1
[9] = enasidenib 100 mg QD starting day 1 + chemotherapy, Induction C1D14
[10] = enasidenib 100 mg QD starting day 8 + chemotherapy, Induction C1D8
[11] = enasidenib 100 mg QD starting day 8 + chemotherapy, Induction C1D21
[12] = ivosidenib 500 mg QD + chemotherapy, Consolidation C1D1
[13] = ivosidenib 500 mg QD + chemotherapy, Induction C1D14 / induction C1D1
[14] = ivosidenib 500 mg QD + chemotherapy, Induction C1D1
[15] = ivosidenib 500 mg QD + chemotherapy, Induction C1D14

For `CC(C)(O)CNc1nc(Nc2ccnc(C(F)(F)F)c2)nc(-c2cccc(C(F)(F)F)n2)n1` [Enasidenib, enasidenib], the “time to steady-state PK based on Ctrough” value [1] was at most 14 days, the “Racc AUC0-24 (accumulation ratio based on AUC0-24), mean (SD)” value [1, 7] was 7.93 (4.29); 18 and the “Racc Cmax (accumulation ratio based on Cmax), mean (SD)” value [1, 7] was 7.15 (4.59); 24. The “reduction of mean trough bone marrow 2-HG concentrations (up to)” value (bone marrow 2-HG) was “up to 99%”, the “reduction of mean trough plasma 2-HG concentrations (up to)” value (plasma 2-HG) was at most 99% and the “%BAUEC0-24 (percentage reduction of plasma 2-HG based on AUEC0-24), mean (RSD%)” value (plasma 2-HG; [7]) was 80.6 (25.1); 21%. The “%Rtrough (percentage reduction of plasma 2-HG at the end of a dosing interval), mean (RSD%)” value (plasma 2-HG; [7]) was 77.1 (37.8); 21%, the “Plasma 2-HG AUEC0-24, mean (RSD%)” value (plasma 2-HG; [7]) was 1800 (116.1); 21 ng • h/mL and the “%BAUEC0-24 (percentage reduction of plasma 2-HG based on AUEC0-24), mean (RSD%)” value (plasma 2-HG; [8]) was 18.7 (108.0); 57%. For the same molecule, the “%Rtrough (percentage reduction of plasma 2-HG at the end of a dosing interval), mean (RSD%)” value (plasma 2-HG; [8]) was 37.8 (68.2); 57%, the “%BAUEC0-24 (percentage reduction of plasma 2-HG based on AUEC0-24), mean (RSD%)” value (plasma 2-HG; [9]) was 85.0 (24.7); 45% and the “%Rtrough (percentage reduction of plasma 2-HG at the end of a dosing interval), mean (RSD%)” value (plasma 2-HG; [9]) was 84.7 (24.6); 45%. The “Plasma 2-HG AUEC0-24, mean (RSD%)” value (plasma 2-HG; [9]) was 2030 (134.4); 45 ng • h/mL, the “%BAUEC0-24 (percentage reduction of plasma 2-HG based on AUEC0-24), mean (RSD%)” value (plasma 2-HG; [10]) was 73.9 (28.1); 16% and the “%Rtrough (percentage reduction of plasma 2-HG at the end of a dosing interval), mean (RSD%)” value (plasma 2-HG; [10]) was 82.8 (18.0); 16%. For the same molecule, the “Plasma 2-HG AUEC0-24, mean (RSD%)” value (plasma 2-HG; [10]) was 3960 (72.5); 16 ng • h/mL, the “%BAUEC0-24 (percentage reduction of plasma 2-HG based on AUEC0-24), mean (RSD%)” value (plasma 2-HG; [11]) was 83.1 (34.6); 15% and the “%Rtrough (percentage reduction of plasma 2-HG at the end of a dosing interval), mean (RSD%)” value (plasma 2-HG; [11]) was 82.3 (40.5); 15%. The “Plasma 2-HG AUEC0-24, mean (RSD%)” value (plasma 2-HG; [11]) was 1670 (130.2); 15 ng • h/mL, the “mean reduction in plasma 2-HG concentration” value (plasma 2-HG; patients with IDH2-R140 mutations (n = 41)) was 89.3% and the “mean reduction in plasma 2-HG concentration” value (plasma 2-HG; patients with IDH2-R172 mutations (n = 14)) was 76.9%. The “arithmetic mean percentage reduction of plasma 2-HG based on BAUEC0-8” value (plasma 2-HG; enasidenib starting on induction C1D1, following the first enasidenib dose) was 7.1%, the “reduction in plasma 2-HG AUEC0-8” value (plasma 2-HG; enasidenib starting on induction C1D8, at C1D8) was 71.6% and the “median 2-HG reduction” value (plasma 2-HG; in this study, enasidenib combined with chemotherapy) was over 75%. For the same molecule, the ORR ([2]; all patients receiving enasidenib 100 mg once daily) was 38.5%, the ORR ([2]; enasidenib 100 mg once daily, patients with IDH2-R140 mutations) was 35.4% and the ORR ([2]; enasidenib 100 mg once daily, patients with IDH2-R172 mutations) was 53.3%. For the same molecule, the “potency against IDH2-R172 compared with IDH2-R140” value (IDH2-R172) was “less potent”, the terminal half-life ([3]; enasidenib single agent) was “≈ 137 hours” and the “time to steady state” value ([3]; enasidenib single agent) was at most 29 days. For the same molecule, the accumulation ([3]; once-daily administration, ref data on file) was “≈ 10 fold”, the “plasma 2-HG reduction from baseline, maximum” value (2-HG [4]; IDH2-R140Q mutations) was 99% and the “plasma 2-HG reduction from baseline, median” value (2-HG [4]; IDH2-R140Q mutations) was 93%. The “plasma 2-HG reduction from baseline, maximum” value (2-HG [4]; IDH2-R172K mutations) was 94%, the “plasma 2-HG reduction from baseline, median” value (2-HG [4]; IDH2-R172K mutations) was 28% and the “median reduction in 2-HG concentrations from baseline” value (“median reduction” below) (2-HG [4]; enasidenib dose of 100 mg) was 90.4%. For the same molecule, the “median reduction” value (2-HG [4]; enasidenib doses of <100 mg) was 92.4% and the “median reduction” value (2-HG [4]; enasidenib doses of >100 mg) was 93.1%.

In the case of `N#Cc1ccnc(N2C(=O)CC[C@H]2C(=O)N(c2cncc(F)c2)[C@H](C(=O)NC2CC(F)(F)C2)c2ccccc2Cl)c1` [Ivosidenib, ivosidenib], the “AUC parameters when coadministered with itraconazole” value (CYP3A4) is given as “increased”, the “Cmax when coadministered with itraconazole” value (CYP3A4) is given as “unaffected” and the “patients achieving a ≥90% reduction in plasma 2-HG concentrations” value (2-HG [5]; after multiple doses) is given as 71%. The “reduction in bone marrow 2-HG concentrations” value (2-HG [5]) was over 90%, the “time to steady-state PK based on Ctrough” value [1] was at most 14 days and the “Racc AUC0-24 (accumulation ratio based on AUC0-24), mean (SD)” value [1, 12] was 1.38 (0.83); 24. For the same molecule, the “Racc Cmax (accumulation ratio based on Cmax), mean (SD)” value [1, 12] was 1.21 (0.69); 30, the “Racc AUC0-24 (accumulation ratio based on AUC0-24), mean (SD)” value [1, 13] was 2.35 (1.2); 38 and the “Racc Cmax (accumulation ratio based on Cmax), mean (SD)” value [1, 13] was 1.69 (0.71); 49. The “reduction of mean trough bone marrow 2-HG concentrations (up to)” value (bone marrow 2-HG) was “up to 99%”, the “reduction of mean trough plasma 2-HG concentrations (up to)” value (plasma 2-HG) was at most 99% and the “%BAUEC0-24 (percentage reduction of plasma 2-HG based on AUEC0-24), mean (RSD%)” value (plasma 2-HG; [12]) was 91.0 (16.9); 28%. The “%Rtrough (percentage reduction of plasma 2-HG at the end of a dosing interval), mean (RSD%)” value (plasma 2-HG; [12]) was 90.7 (17.2); 28%, the “Plasma 2-HG AUEC0-24, mean (RSD%)” value (plasma 2-HG; [12]) was 1090 (39.8); 29 ng • h/mL and the “%BAUEC0-24 (percentage reduction of plasma 2-HG based on AUEC0-24), mean (RSD%)” value (plasma 2-HG; [14]) was 53.0 (30.5); 48^b %. The “%Rtrough (percentage reduction of plasma 2-HG at the end of a dosing interval), mean (RSD%)” value (plasma 2-HG; [14]) was 80.8 (28.1); 48^b %, the “%BAUEC0-24 (percentage reduction of plasma 2-HG based on AUEC0-24), mean (RSD%)” value (plasma 2-HG; [15]) was 90.0 (23.8); 46% and the “%Rtrough (percentage reduction of plasma 2-HG at the end of a dosing interval), mean (RSD%)” value (plasma 2-HG; [15]) was 89.8 (23.9); 46%. The “Plasma 2-HG AUEC0-24, mean (RSD%)” value (plasma 2-HG; [15]) was 1120 (51.8); 47 ng • h/mL, the “overall response rate (ORR)” value (mIDH1 R/R AML) was 41.6% and the half-life ([6]; ivosidenib 500 mg once daily single agent, after a single dose) was 93 h. The accumulation ratio ([6]; ivosidenib 500 mg once daily single agent, after multiple doses) was “≈ 2 fold”, the “time to steady state based on observed Ctrough” value ([6]; ivosidenib 500 mg once daily single agent) was at most 14 days and the “ivosidenib clearance with concomitant moderate or strong CYP3A4 inhibitors” value ([6]; patients, phase 1 single-agent study) was “decreased”.
